# Test results: ChEMBL document CHEMBL1134624, “Potent and selective ET-A antagonists. 1. Syntheses and structure-activity relationships of N-(6-(2-(aryloxy)ethoxy)-4-pyrimidinyl)sulfonamide derivatives” (J Med Chem, 2001)
# Target: T1, Endothelin-1 receptor (Sus scrofa, UniProt Q29010)
# T1 sequence (Q29010 whole entry): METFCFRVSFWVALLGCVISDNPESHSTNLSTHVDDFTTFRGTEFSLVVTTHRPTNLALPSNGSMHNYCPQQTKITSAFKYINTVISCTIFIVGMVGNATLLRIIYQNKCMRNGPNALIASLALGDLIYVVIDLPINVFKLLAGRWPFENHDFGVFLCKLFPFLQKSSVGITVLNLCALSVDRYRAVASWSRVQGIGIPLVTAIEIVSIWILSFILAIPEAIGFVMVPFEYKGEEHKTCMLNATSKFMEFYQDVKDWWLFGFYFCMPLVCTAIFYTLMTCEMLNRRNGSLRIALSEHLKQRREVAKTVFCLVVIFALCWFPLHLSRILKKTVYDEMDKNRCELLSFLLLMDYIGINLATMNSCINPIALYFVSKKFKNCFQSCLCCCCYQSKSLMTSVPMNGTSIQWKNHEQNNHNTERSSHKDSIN
# Assay: In vitro inhibition of [125I]ET1 binding to Endothelin A receptor in porcine aortic membrane from endothelial cells
# Format: cell membranes
# Settings: in the assay text read “with endothelium removed” for “from endothelial cells”
# Outline: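 Endothelium-free porcine aorta homogenized in 10 mM MOPS (pH 7.4) with 20% sucrose. Membranes spun 1000g 15 min, then supernatant 90000g 45 min, and resuspended in 5 mM HEPES-Tris. Incubated with 20 pM final 125I-ET-1 and graded compound concentrations in 50 mM Tris-HCl pH 7.4, 0.1% BSA, protease inhibitors, EDTA, 2 h at 25 °C. Filtered, washed, gamma-counted.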
row,IC50,Structure (SMILES)
1,65 nM,COc1cccc(Oc2c(NS(=O)(=O)c3ccc(C(C)(C)C)cc3)ncnc2OCCOc2ccccc2)c1
2,0.76 nM,COc1ccc(S(=O)(=O)Nc2ncnc(OCCOc3ncc(Br)cn3)c2-c2ccc(C)cc2)cc1
3,1 nM,Cc1ccc(-c2c(NS(=O)(=O)c3ccc4ccccc4c3)ncnc2OCCOc2ncc(Br)cn2)cc1
4,0.16 nM,CSc1cnc(OCCOc2ncnc(NS(=O)(=O)c3ccc(C(C)(C)C)cc3)c2-c2ccc(C)s2)nc1
5,0.0039 nM,COc1ccccc1Oc1c(NS(=O)(=O)c2ccc(C(C)(C)C)cc2)ncnc1OCCOc1ncc(Br)cn1
6,0.64 nM,COc1ccc(S(=O)(=O)Nc2ncnc(OCCOc3ncc(Br)cn3)c2-c2ccc(C)cc2)cc1OC
7,2.9 nM,CSc1cnc(OCCOc2ncnc(NS(=O)(=O)c3ccc(C(C)(C)C)cc3)c2-c2ccco2)nc1
8,< 0.001 nM,Cc1ccc(-c2c(NS(=O)(=O)c3ccc(C(C)(C)C)cc3)ncnc2OCCOc2ncc(Br)cn2)cc1 [listing 1 of 2 here]
9,0.0017 nM,COc1cnc(OCCOc2ncnc(NS(=O)(=O)c3ccc(C(C)(C)C)cc3)c2-c2ccc(C)cc2)nc1 [listing 1 of 2 here]
10,51.4 nM,COc1cccc(Oc2c(NS(=O)(=O)c3ccc(C(C)(C)C)cc3)ncnc2OCCOc2cccnn2)c1
11,39.4 nM,COc1cccc(Oc2c(NS(=O)(=O)c3ccc(C(C)(C)C)cc3)ncnc2OCCOc2nccc(C)n2)c1
12,8.8 nM,COc1cccc(Oc2c(NS(=O)(=O)c3ccc(C(C)(C)C)cc3)ncnc2OCCOc2ccccn2)c1
13,1.9 nM,COc1cccc(Oc2c(NS(=O)(=O)c3ccc(C(C)(C)C)cc3)ncnc2OCCOc2ncccn2)c1
14,0.015 nM,COc1cnc(OCCOc2ncnc(NS(=O)(=O)c3ccc(C(C)(C)C)cc3)c2Oc2cccc(OC)c2)nc1
15,0.37 nM,COc1ccccc1Oc1c(NS(=O)(=O)c2ccc(C(C)(C)C)cc2)ncnc1OCCOc1ncc(SC)cn1
16,3.1 nM,Cc1ccc(-c2c(NS(=O)(=O)c3cccs3)ncnc2OCCOc2ncc(Br)cn2)cc1
17,0.051 nM,COc1cccc(Oc2c(NS(=O)(=O)c3ccc(C(C)(C)C)cc3)ncnc2OCCOc2ncc(Br)cn2)c1
18,45.4 nM,COc1cccc(Oc2c(NS(=O)(=O)c3ccc(C(C)(C)C)cc3)ncnc2OCCOc2cnc3ccccc3n2)c1
19,0.0017 nM,CSc1cnc(OCCOc2ncnc(NS(=O)(=O)c3ccc(C(C)(C)C)cc3)c2-c2ccc(C(F)(F)F)cc2)nc1
20,0.86 nM,COc1cccc(Oc2c(NS(=O)(=O)c3ccc(C(C)(C)C)cc3)ncnc2OCCOc2ncc(C)cn2)c1

row,IC50,Structure (SMILES)
1,0.059 nM,COc1cccc(Oc2c(NS(=O)(=O)c3ccc(C(C)(C)C)cc3)ncnc2OCCOc2ncc(Cl)cn2)c1
2,92 nM,COCCOc1ncnc(NS(=O)(=O)c2ccc(C(C)(C)C)cc2)c1Oc1cccc(OC)c1
3,1.4 nM,Cc1ccc(-c2c(NS(=O)(=O)c3ccc(C(F)(F)F)cc3)ncnc2OCCOc2ncc(Br)cn2)cc1
4,> 100 nM,COc1cccc(Oc2c(NS(=O)(=O)c3ccc(C(C)(C)C)cc3)ncnc2OCCNc2ncccn2)c1
5,1.2 nM,CSc1cnc(OCCOc2ncnc(NS(=O)(=O)c3ccc(C(C)(C)C)cc3)c2-c2ccc(C(C)C)cc2)nc1
6,0.028 nM,COc1cccc(-c2c(NS(=O)(=O)c3ccc(C(C)(C)C)cc3)ncnc2OCCOc2ncc(SC)cn2)c1
7,0.018 nM,COc1ccccc1Sc1c(NS(=O)(=O)c2ccc(C(C)(C)C)cc2)ncnc1OCCOc1ncc(Br)cn1
8,3.4 nM,Cc1ccc(-c2c(NS(=O)(=O)c3ccc(-c4ccccn4)s3)ncnc2OCCOc2ncc(Br)cn2)cc1
9,< 0.001 nM,CSc1cnc(OCCOc2ncnc(NS(=O)(=O)c3ccc(C(C)(C)C)cc3)c2-c2ccc(C)cc2)nc1 [listing 1 of 2 here]
10,< 0.001 nM,Cc1ccc(-c2c(NS(=O)(=O)c3ccc(C(C)(C)C)cc3)ncnc2OCCOc2ncc(-c3ccco3)cn2)cc1 [listing 1 of 2 here]
11,1 nM,Cc1ccc(-c2c(NS(=O)(=O)c3ccc(I)cc3)ncnc2OCCOc2ncc(Br)cn2)cc1
12,0.29 nM,CSc1cnc(OCCOc2ncnc(NS(=O)(=O)c3ccc(C(C)(C)C)cc3)c2-c2ccc3ccccc3c2)nc1
13,> 100 nM,COc1cccc(Oc2c(NS(=O)(=O)c3ccc(C(C)(C)C)cc3)ncnc2OCCOc2nccc(OC)n2)c1
14,0.0085 nM,COc1ccc(-c2c(NS(=O)(=O)c3ccc(C(C)(C)C)cc3)ncnc2OCCOc2ncc(SC)cn2)cc1OC
15,> 100 nM,COc1cccc(Oc2c(NS(=O)(=O)c3ccc(C(C)(C)C)cc3)ncnc2OCCOc2nccc3ccccc23)c1
16,0.036 nM,Cc1ccc(-c2c(NS(=O)(=O)c3ccc(C(C)(C)C)cc3)ncnc2OCCOc2ncc(-c3ccccn3)cn2)cc1
17,22 nM,Cc1ccc(-c2c(NS(=O)(=O)c3cccc4ccccc34)ncnc2OCCOc2ncc(Br)cn2)cc1
18,0.16 nM,Cc1ccc(-c2c(NS(=O)(=O)c3ccc(C(C)C)cc3)ncnc2OCCOc2ncc(Br)cn2)cc1
19,170 nM,COc1cccc(Oc2c(NS(=O)(=O)c3ccc(C(C)(C)C)cc3)ncnc2OCCOCc2ccccc2)c1
20,0.11 nM,Cc1ccc(-c2c(NS(=O)(=O)c3ccc(C(C)(C)C)cc3)ncnc2OCCOc2ncccn2)cc1

row,IC50,Structure (SMILES)
1,< 0.001 nM,Cc1ccc(-c2c(NS(=O)(=O)c3ccc(C(C)(C)C)cc3)ncnc2OCCOc2ncc(Cl)cn2)cc1 [listing 1 of 2 here]
2,< 0.001 nM,CCC(C)(C)c1ccc(S(=O)(=O)Nc2ncnc(OCCOc3ncc(Br)cn3)c2-c2ccc(C)cc2)cc1
3,1.2 nM,COc1cccc(Oc2c(NS(=O)(=O)c3ccc(C(C)(C)C)cc3)ncnc2OCCOc2ccncn2)c1
4,> 100 nM,Cc1ccc(-c2c(NS(=O)(=O)c3ccc(C(C)(C)C)cc3)ncnc2OCCO)cc1
5,24.5 nM,COc1cccc(Oc2c(NS(=O)(=O)c3ccc(C(C)(C)C)cc3)ncnc2OCCOc2cnccn2)c1
6,< 0.001 nM,COc1ccc(-c2c(NS(=O)(=O)c3ccc(C(C)(C)C)cc3)ncnc2OCCOc2ncc(SC)cn2)cc1
7,0.0011 nM,CSc1cnc(OCCOc2ncnc(NS(=O)(=O)c3ccc(C(C)(C)C)cc3)c2-c2ccc3c(c2)OCO3)nc1
8,25.8 nM,COc1cccc(Oc2c(NS(=O)(=O)c3ccc(C(C)(C)C)cc3)ncnc2SCCOc2ncccn2)c1
9,15.2 nM,COc1cccc(Oc2c(NS(=O)(=O)c3ccc(C(C)(C)C)cc3)ncnc2OCCOc2ccc3ccccc3n2)c1
10,< 0.001 nM,Cc1ccc(-c2c(NS(=O)(=O)c3ccc(C(C)(C)C)cc3)ncnc2OCCOc2ncc(-c3ccsc3)cn2)cc1
11,12 nM,COc1cccc(Oc2c(NS(=O)(=O)c3ccc(C(C)(C)C)cc3)ncnc2OCCOc2nccs2)c1
12,0.013 nM,CCc1ccc(-c2c(NS(=O)(=O)c3ccc(C(C)(C)C)cc3)ncnc2OCCOc2ncc(SC)cn2)cc1
13,2.8 nM,Cc1ccc(-c2c(NS(=O)(=O)c3ccc(Br)cc3)ncnc2OCCOc2ncc(Br)cn2)cc1
14,< 0.001 nM,Cc1ccc(-c2c(NS(=O)(=O)c3ccc(C(C)(C)C)cc3)ncnc2OCCOc2ncc(-c3cccs3)cn2)cc1 [listing 1 of 2 here]
15,> 100 nM,COc1cccc(Oc2c(NS(=O)(=O)c3ccc(C(C)(C)C)cc3)ncnc2OCCCc2ncccn2)c1
16,< 0.001 nM,CSc1cnc(OCCOc2ncnc(NS(=O)(=O)c3ccc(C(C)(C)C)cc3)c2-c2ccc(Cl)cc2)nc1
17,9.9 nM,CSc1cnc(OCCOc2ncnc(NS(=O)(=O)c3ccc(C(C)(C)C)cc3)c2-c2ccncc2)nc1
18,93.5 nM,COc1cccc(Oc2c(NS(=O)(=O)c3ccc(C(C)(C)C)cc3)ncnc2OCCCOc2ncc(C)cn2)c1
19,0.89 nM,CSc1cnc(OCCOc2ncnc(NS(=O)(=O)c3ccc(C(C)(C)C)cc3)c2-c2cccs2)nc1
20,6.2 nM,COc1cccc(Oc2c(NCCOc3ncccn3)ncnc2NS(=O)(=O)c2ccc(C(C)(C)C)cc2)c1

# Target: T2, Endothelin receptor type B (Homo sapiens, UniProt P24530)
# T2 sequence (P24530 whole entry): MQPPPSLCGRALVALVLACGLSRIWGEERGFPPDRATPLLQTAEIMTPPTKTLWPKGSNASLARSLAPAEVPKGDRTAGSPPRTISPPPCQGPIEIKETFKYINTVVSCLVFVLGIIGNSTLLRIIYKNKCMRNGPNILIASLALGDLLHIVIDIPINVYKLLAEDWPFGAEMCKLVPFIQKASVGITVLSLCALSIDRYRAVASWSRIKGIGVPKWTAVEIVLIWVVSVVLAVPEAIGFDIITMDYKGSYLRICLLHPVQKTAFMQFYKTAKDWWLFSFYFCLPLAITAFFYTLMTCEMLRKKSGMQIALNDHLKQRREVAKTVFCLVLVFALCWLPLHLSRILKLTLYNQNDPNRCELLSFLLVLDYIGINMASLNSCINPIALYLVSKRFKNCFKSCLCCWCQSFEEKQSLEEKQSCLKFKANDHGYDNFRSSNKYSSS
# Assay: In vitro for specific binding of [125I]ET1 to GHcell expressed in Endothelin B receptor
# Settings: not given
row,IC50,Structure (SMILES)
1,7 nM,Cc1ccc(-c2c(NS(=O)(=O)c3ccc(C(C)(C)C)cc3)ncnc2OCCOc2ncc(-c3ccco3)cn2)cc1 [listing 2 of 2 here]
2,28 nM,Cc1ccc(-c2c(NS(=O)(=O)c3ccc(C(C)(C)C)cc3)ncnc2OCCOc2ncc(Cl)cn2)cc1 [listing 2 of 2 here]
3,220 nM,CSc1cnc(OCCOc2ncnc(NS(=O)(=O)c3ccc(C(C)(C)C)cc3)c2-c2ccc(C)cc2)nc1 [listing 2 of 2 here]
4,3.8 nM,Cc1ccc(-c2c(NS(=O)(=O)c3ccc(C(C)(C)C)cc3)ncnc2OCCOc2ncc(-c3cccs3)cn2)cc1 [listing 2 of 2 here]
5,240 nM,COc1cnc(OCCOc2ncnc(NS(=O)(=O)c3ccc(C(C)(C)C)cc3)c2-c2ccc(C)cc2)nc1 [listing 2 of 2 here]
6,38 nM,Cc1ccc(-c2c(NS(=O)(=O)c3ccc(C(C)(C)C)cc3)ncnc2OCCOc2ncc(Br)cn2)cc1 [listing 2 of 2 here]
